Experimental data: ChEMBL document CHEMBL1255429, “Efflux pumps are involved in the defense of Gram-negative bacteria against the natural products isobavachalcone and diospyrone” (2010)

What was measured:
Assay type in all cases: functional
Klebsiella aerogenes [1] = experiment: Antimicrobial activity against Enterobacter aerogenes EA3 after 18 hrs by rapid INT colorimetric assay in presence of efflux pump inhibitor phenylalanine arginine; details: EA3, 18 h
Klebsiella pneumoniae [2] = experiment: Antimicrobial activity against Klebsiella pneumoniae ATCC 11296 after 18 hrs by rapid INT colorimetric assay; details: ATCC 11296, 18 h
Summary of the method: (§1)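 Strains precultured overnight on Mueller-Hinton agar. Samples dissolved in DMSO-MHB, serially diluted twofold in MHB, inoculum 1.5 × 10^6 CFU/ml in MHB added; 37°C, 18 h; final DMSO <2.5%. 0.2 mg/ml INT then added, 30 min at 37°C. MIC = lowest concentration preventing yellow-to-pink reduction, i.e. complete growth inhibition.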

Klebsiella aerogenes [3] = experiment: Antimicrobial activity against Enterobacter aerogenes EA-CM64 after 18 hrs by rapid INT colorimetric assay in presence of efflux pump inhibitor phenylalanine arginine; details: EA-CM64, 18 h
Klebsiella aerogenes [4] = experiment: Antimicrobial activity against Enterobacter aerogenes EA294 after 18 hrs by rapid INT colorimetric assay in presence of efflux pump inhibitor phenylalanine arginine; details: EA294, 18 h
Enterobacter cloacae [5] = experiment: Antimicrobial activity against Enterobacter cloacae Ec07769 after 18 hrs by rapid INT colorimetric assay in presence of efflux pump inhibitor phenylalanine arginine; details: Ec07769, 18 h
Klebsiella pneumoniae [6] = experiment: Antimicrobial activity against Klebsiella pneumoniae KP55 after 18 hrs by rapid INT colorimetric assay; details: KP55, 18 h
Summary of the method: (§2)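 Strains precultured overnight on Mueller-Hinton agar. Sample dissolved in DMSO-MHB, twofold serial dilutions in MHB, inoculum 1.5 × 10^6 CFU/ml; final DMSO below 2.5%. Incubated 37°C 18 h, then 0.2 mg/ml INT added, 30 min at 37°C. MIC = lowest concentration preventing yellow-to-pink change (complete growth inhibition). DMSO-only wells as negative control.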

Escherichia coli [7] = experiment: Antimicrobial activity against tetracycline-resistant Escherichia coli AG100A after 18 hrs by rapid INT colorimetric assay in presence of efflux pump inhibitor phenylalanine arginine
Summary of the method: (§3)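 Broth microdilution MIC in Mueller-Hinton broth with PAßN at a final 20 μg/ml throughout. Twofold dilutions of sample from DMSO-MHB stock; inoculum 1.5 × 10^6 CFU/ml; 18 h at 37°C, final DMSO <2.5%. Growth read by INT (0.2 mg/ml, 30 min, 37°C). MIC taken as lowest concentration with no pink colour.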

Escherichia coli [8] = experiment: Antimicrobial activity against Escherichia coli ATCC 10536 after 18 hrs by rapid INT colorimetric assay in presence of efflux pump inhibitor phenylalanine arginine beta-naphthylamide; details: ATCC 10536, 18 h; summary of the method: as §3
Escherichia coli [9] = experiment: Antimicrobial activity against tetracycline-resistant Escherichia coli AG102 after 18 hrs by rapid INT colorimetric assay in presence of efflux pump inhibitor phenylalanine arginine; details: AG102, 18 h; summary of the method: as §3
Escherichia coli [10] = experiment: Antimicrobial activity against Escherichia coli AG100 after 18 hrs by rapid INT colorimetric assay in presence of efflux pump inhibitor phenylalanine arginine; details: AG100, 18 h
Enterobacter cloacae [11] = experiment: Antimicrobial activity against Enterobacter cloacae Ec07769 after 18 hrs by rapid INT colorimetric assay; details: Ec07769, 18 h; summary of the method: as §2
Escherichia coli [12] = experiment: Antimicrobial activity against tetracycline-resistant Escherichia coli AG100A after 18 hrs by rapid INT colorimetric assay; summary of the method: as §1
Klebsiella pneumoniae [13] = experiment: Antimicrobial activity against Klebsiella pneumoniae ATCC 11296 after 18 hrs by rapid INT colorimetric assay in presence of efflux pump inhibitor phenylalanine arginine; details: ATCC 11296, 18 h
Escherichia coli [14] = experiment: Antimicrobial activity against Escherichia coli ATCC 8739 after 18 hrs by rapid INT colorimetric assay; details: ATCC 8739, 18 h; summary of the method: as §1
Pseudomonas aeruginosa [15] = experiment: Antimicrobial activity against Pseudomonas aeruginosa PA124 after 18 hrs by rapid INT colorimetric assay in presence of efflux pump inhibitor phenylalanine arginine; details: PA124, 18 h
Escherichia coli [16] = experiment: Antimicrobial activity against Escherichia coli AG100A after 18 hrs by rapid INT colorimetric assay; summary of the method: as §1
Klebsiella pneumoniae [17] = experiment: Antimicrobial activity against Klebsiella pneumoniae KP55 after 18 hrs by rapid INT colorimetric assay in presence of efflux pump inhibitor phenylalanine arginine; details: KP55, 18 h
Pseudomonas aeruginosa [18] = experiment: Antimicrobial activity against Pseudomonas aeruginosa PAO1 after 18 hrs by rapid INT colorimetric assay in presence of efflux pump inhibitor phenylalanine arginine; details: PAO1, 18 h
Escherichia coli [19] = experiment: Antimicrobial activity against tetracycline-resistant Escherichia coli AG102 after 18 hrs by rapid INT colorimetric assay; details: AG102, 18 h; summary of the method: as §1
Klebsiella aerogenes [20] = experiment: Antimicrobial activity against Enterobacter aerogenes EA5 after 18 hrs by rapid INT colorimetric assay in presence of efflux pump inhibitor phenylalanine arginine; details: EA5, 18 h
Pseudomonas aeruginosa [21] = experiment: Antimicrobial activity against Pseudomonas aeruginosa PA124 after 18 hrs by rapid INT colorimetric assay; details: PA124, 18 h; summary of the method: as §1
Escherichia coli [22] = experiment: Antimicrobial activity against Escherichia coli AG100A after 18 hrs by rapid INT colorimetric assay in presence of efflux pump inhibitor phenylalanine arginine
Klebsiella aerogenes [23] = experiment: Antimicrobial activity against Enterobacter aerogenes EA294 after 18 hrs by rapid INT colorimetric assay; details: EA294, 18 h; summary of the method: as §1
Enterobacter cloacae [24] = experiment: Antimicrobial activity against Enterobacter cloacae Ec1194 after 18 hrs by rapid INT colorimetric assay; details: Ec1194, 18 h; summary of the method: as §2
Klebsiella aerogenes [25] = experiment: Antimicrobial activity against Enterobacter aerogenes EA289 after 18 hrs by rapid INT colorimetric assay in presence of efflux pump inhibitor phenylalanine arginine; details: EA289, 18 h
Enterobacter cloacae [26] = experiment: Antimicrobial activity against Enterobacter cloacae Ec1194 after 18 hrs by rapid INT colorimetric assay in presence of efflux pump inhibitor phenylalanine arginine; details: Ec1194, 18 h; summary of the method: as §3
Pseudomonas aeruginosa [27] = experiment: Antimicrobial activity against Pseudomonas aeruginosa PAO1 after 18 hrs by rapid INT colorimetric assay; details: PAO1, 18 h; summary of the method: as §1
Escherichia coli [28] = experiment: Antimicrobial activity against Escherichia coli ATCC 10536 after 18 hrs by rapid INT colorimetric assay; details: ATCC 10536, 18 h; summary of the method: as §2
Escherichia coli [29] = experiment: Antimicrobial activity against Escherichia coli ATCC 8739 after 18 hrs by rapid INT colorimetric assay in presence of efflux pump inhibitor phenylalanine arginine; details: ATCC 8739, 18 h; summary of the method: as §3
Klebsiella aerogenes [30] = experiment: Antimicrobial activity against Enterobacter aerogenes ATCC 13048 after 18 hrs by rapid INT colorimetric assay in presence of efflux pump inhibitor phenylalanine arginine; details: ATCC 13048, 18 h
Klebsiella aerogenes [31] = experiment: Antimicrobial activity against Enterobacter aerogenes EA27 after 18 hrs by rapid INT colorimetric assay in presence of efflux pump inhibitor phenylalanine arginine; details: EA27, 18 h
Klebsiella aerogenes [32] = experiment: Antimicrobial activity against Enterobacter aerogenes EA298 after 18 hrs by rapid INT colorimetric assay in presence of efflux pump inhibitor phenylalanine arginine; details: EA298, 18 h
Klebsiella aerogenes [33] = experiment: Antimicrobial activity against Enterobacter aerogenes ATCC 13048 after 18 hrs by rapid INT colorimetric assay; details: ATCC 13048, 18 h; summary of the method: as §2
Klebsiella aerogenes [34] = experiment: Antimicrobial activity against Enterobacter aerogenes EA27 after 18 hrs by rapid INT colorimetric assay; details: EA27, 18 h; summary of the method: as §2
Klebsiella aerogenes [35] = experiment: Antimicrobial activity against Enterobacter aerogenes EA5 after 18 hrs by rapid INT colorimetric assay; details: EA5, 18 h; summary of the method: as §2
Klebsiella aerogenes [36] = experiment: Antimicrobial activity against Enterobacter aerogenes EA3 after 18 hrs by rapid INT colorimetric assay; details: EA3, 18 h; summary of the method: as §2
Klebsiella aerogenes [37] = experiment: Antimicrobial activity against Enterobacter aerogenes EA289 after 18 hrs by rapid INT colorimetric assay; details: EA289, 18 h; summary of the method: as §2
Klebsiella pneumoniae [38] = experiment: Antimicrobial activity against Klebsiella pneumoniae KP63 after 18 hrs by rapid INT colorimetric assay in presence of efflux pump inhibitor phenylalanine arginine; details: KP63, 18 h
Escherichia coli [39] = experiment: Antimicrobial activity against Escherichia coli AG100 after 18 hrs by rapid INT colorimetric assay; details: AG100, 18 h; summary of the method: as §1
Klebsiella aerogenes [40] = experiment: Antimicrobial activity against Enterobacter aerogenes EA-CM64 after 18 hrs by rapid INT colorimetric assay; details: EA-CM64, 18 h; summary of the method: as §1
Klebsiella pneumoniae [41] = experiment: Antimicrobial activity against Klebsiella pneumoniae KP63 after 18 hrs by rapid INT colorimetric assay; details: KP63, 18 h; summary of the method: as §2
Klebsiella aerogenes [42] = experiment: Antimicrobial activity against Enterobacter aerogenes EA298 after 18 hrs by rapid INT colorimetric assay; details: EA298, 18 h; summary of the method: as §1

Measured: MIC

O=C(N[C@H](CO)[C@H](O)c1ccc([N+](=O)[O-])cc1)C(Cl)Cl [CHLORAMPHENICOL]
32 µg/mL: Klebsiella pneumoniae [6] | Escherichia coli [12] | Escherichia coli [19] | Klebsiella aerogenes [20]
0.5 µg/mL: Escherichia coli [8] | Escherichia coli [16]
128 µg/mL: Klebsiella aerogenes [1] | Klebsiella aerogenes [25] | Pseudomonas aeruginosa [27] | Klebsiella aerogenes [31] | Klebsiella pneumoniae [38]
1 µg/mL: Enterobacter cloacae [26] | Escherichia coli [28] | Escherichia coli [29] | Klebsiella aerogenes [30]
2 µg/mL: Klebsiella pneumoniae [2] | Escherichia coli [7] | Escherichia coli [9] | Klebsiella pneumoniae [13] | Enterobacter cloacae [24]
16 µg/mL: Klebsiella aerogenes [4] | Klebsiella aerogenes [32]
4 µg/mL: Escherichia coli [14] | Klebsiella pneumoniae [17] | Klebsiella aerogenes [33] | Escherichia coli [39]
8 µg/mL: Klebsiella aerogenes [3] | Pseudomonas aeruginosa [15] | Pseudomonas aeruginosa [18]
256 µg/mL: Enterobacter cloacae [5] | Pseudomonas aeruginosa [21] | Klebsiella aerogenes [40]
64 µg/mL: Klebsiella aerogenes [23] | Klebsiella aerogenes [42]
0.25 µg/mL: Escherichia coli [10] | Escherichia coli [22]
> 256 µg/mL: all other assays above
